# In the library only some 3.4% were active in any assay of this set; here they are far more common.
# Arr AP2 block: human beta-arrestin and AP2 interaction inhibition | FITC-arrestin peptide / GST-AP2 beads, flow cytometry; AP2 beta2 appendage carries R879A mutation | inhibition, % at 10 µM | actives 0.31% (n = 340,000) | AID 504490;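 active = inhibition above a set limit, near 3 SD of compounds lacking own fluorescence, cut at about 54% in these data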;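 also: plate controls were DMSO wells for no effect and 5 µM unlabelled arrestin peptide for full effect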
#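 System: GST-AP2 R879A glutathione beads | Also added: FITC-arrestin peptide, 50 nM | Times: 12 min plus 1 h, RT | Signal: Bead flow cytometry, FITC channel | Buffer or medium: PBS with 0.05% Tween 20 and 0.1% BSA | Read-out basis: Percent drop in bead-associated FITC signal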
# UCH37 inh: blocks the human deubiquitinase UCH37; Q9Y5K5; purified proteasome/UCH37, Ub-AMC cleavage fluorescence; inhibition, % (test concentration not listed); actives 0.33% (n = 330,000); AID 588478;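 active = mean inhibition over replicate wells above about 20%, limit read from the data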;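 also: 0% = compound-free wells with enzyme and 100% = wells lacking proteasome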
#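 Test system – human UCH37 enzyme supplied as purified proteasome complex · Incubation – 30 min preincubation with enzyme, 25 min cleavage at room temperature · Detection – AMC fluorescence from Ub-AMC cleavage, excitation 355 nm, emission 460 nm · Benchmarks – no-proteasome wells (full inhibition) and compound-free wells (no inhibition)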
# AHR act: human AHR activation; P35869; AHR-responsive luciferase reporter cells, luminescence; activation, % at 5 µM; actives 2.5% (n = 320,000); AID 2796; in the data active = activation above about 47%;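 also: 0% = vehicle wells and 100% = reference agonist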
# PolyA inh: blocks polyadenylation in yeast reporter cells; S. cerevisiae SKY197-pL101 polyadenylation reporter, beta-gal luminescence; efflux-impaired pdr1/pdr3 knockout yeast; score 100 = 6 SD above DMSO; activity score, % at 12 µM; actives 0.02% (n = 300,000); AID 1875;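 active = lowest replicate activity score at least 50, where 100 means six control SD above control mean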;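 also: yeast exposed to compound for 9 h at 30 °C; higher score means more reporter readthrough which indicates perturbed polyadenylation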
# APOBEC3G inh: inhibitors of human APOBEC3G DNA deaminase; recombinant A3G, ssDNA deamination FAM/TAMRA fluorescence; inhibition, % at 20 µM; actives 0.28% (n = 330,000); AID 493012;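 active = inhibition of at least 40% at 20 µM, with no more than 30% in the related APOBEC3A deaminase screen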;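 also: plate controls were DMSO wells with A3G for no effect and wells lacking A3G enzyme for full effect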
# A3A deaminase: human APOBEC3A DNA deaminase inhibition; recombinant A3A, FAM/TAMRA ssDNA deamination fluorescence; inhibition, % at 20 µM; actives 0.41% (n = 330,000);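 active = at least 40% inhibition at 20 µM here, with at most 30% in a related deaminase screen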;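 also: plate controls were A3A with DMSO for no effect and wells lacking A3A enzyme for full effect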
# Target sequence (P31941 whole entry, looked up): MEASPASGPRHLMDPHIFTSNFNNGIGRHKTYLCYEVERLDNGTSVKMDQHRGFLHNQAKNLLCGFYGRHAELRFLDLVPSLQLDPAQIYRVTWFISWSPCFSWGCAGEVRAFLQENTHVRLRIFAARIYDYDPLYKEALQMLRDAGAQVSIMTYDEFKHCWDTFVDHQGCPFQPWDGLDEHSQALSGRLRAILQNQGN
# AHR act confirm: human AHR activation, confirmation; shares compounds with AHR act; human cells, AHR-responsive luciferase reporter, luminescence; activation, % at 9 µM; actives 87% (n = 2,300); AID 2845; in the data active = activation above about 49%;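 also: HepG2 hepatoma cells carrying a DRE-driven firefly luciferase reporter; 0% = vehicle wells and 100% = reference agonist wells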
# PXR act counter: counter-screen for AHR activators: human PXR activators; shares compounds with AHR act; cell-based PXR reporter, luciferase luminescence; activation, % at 11.6 µM; actives 88% (n = 2,300); AID 434939; in the data active = activation above about 11%;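 also: human hepatoma DPX-2 cells expressing full-length human PXR; 0% = DMSO and 100% = reference agonist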
# Target sequence (O75469 whole entry, looked up): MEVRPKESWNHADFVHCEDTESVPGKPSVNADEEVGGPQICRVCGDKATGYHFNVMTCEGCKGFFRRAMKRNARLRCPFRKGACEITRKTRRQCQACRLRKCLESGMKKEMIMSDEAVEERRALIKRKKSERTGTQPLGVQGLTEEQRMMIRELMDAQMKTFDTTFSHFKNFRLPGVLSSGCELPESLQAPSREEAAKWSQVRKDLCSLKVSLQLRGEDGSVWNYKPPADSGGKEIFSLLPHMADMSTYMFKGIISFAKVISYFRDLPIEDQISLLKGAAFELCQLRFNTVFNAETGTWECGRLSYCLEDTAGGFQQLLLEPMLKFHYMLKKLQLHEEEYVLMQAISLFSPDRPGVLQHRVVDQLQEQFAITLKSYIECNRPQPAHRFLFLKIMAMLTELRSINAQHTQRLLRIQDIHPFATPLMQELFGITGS
# * = called active by the depositor; . = not tested or not shown.
SMILES,Arr AP2 block,UCH37 inh,AHR act,PolyA inh,APOBEC3G inh,A3A deaminase,AHR act confirm,PXR act counter
Cc1nc(C)c(-c2csc(Nc3ccccn3)n2)s1,13,5,83*,10,3,-3,23,35*
CN(C)S(=O)(=O)c1cccc(C(=O)Nc2cc(Cl)ccc2O)c1,3,2,84*,-1,-9,-5,46,90*
CC(=NNC(=O)CC1N=C(Cc2ccccc2)NNC1=O)c1cccnc1 (stereo not drawn),.,4,.,.,.,.,.,.
Cn1c2ccccc2c(=O)c2cc(C#Cc3ccccn3)ccc21,1,-183,96*,-19,-5,-2,115*,28*
CC(CC(=O)N1CCCC1)=NNC(=O)c1cc2ccccc2cc1O,.,1,.,.,.,.,.,.
CCNS(=O)(=O)c1ccc(NC(=O)Cc2ccc(F)cc2)cc1,2,5,-3,-4,3,4,.,.
O=C(Nc1ccc2c(c1)OCO2)Nc1ccccc1F,-1,1,21,2,-4,4,.,.
CN(C)/C=N/c1nc(-c2ccc3c(c2)OCO3)cs1,5,.,81*,-5,-6,-4,69*,28*
COc1ccc(N(CC(=O)NN=Cc2ccc(F)cc2)S(=O)(=O)c2ccccc2)cc1,.,3,.,.,.,.,.,.
CCOc1cccc(C(=O)Nc2ccc3[nH]ncc3c2)c1,-4,1,93*,-22,-6,-5,41,23*
CC(=NNC(=O)CNC(=O)Cc1ccc(Cl)cc1)c1ccco1,.,1,.,.,.,.,.,.
CCCNC(=O)c1ccc(COc2ccc(CCC)cc2OC)o1,34,-3,80*,-3,-1,0,80*,41*
CC1(C)CC(=O)CC(=NNC(=O)c2cccs2)C1,.,6,.,.,.,.,.,.
O=C(Nc1ccc2c(c1)OCO2)c1ccncc1,4,2,103*,-1,-2,2,74*,.
Cc1ccc(-c2nnc(SCC(=O)NN=Cc3ccc(C(=O)O)cc3)n2C2CCCCC2)cc1,.,6,.,.,.,.,.,.
O=C(NN=Cc1cc([N+](=O)[O-])ccc1O)c1ccc(COc2ccc3c(c2)CCC3)o1,.,4,.,.,.,.,.,.
Nc1ccc(N=Nc2ccccc2)c2cccnc12,8,6,94*,-7,-6,-2,84*,12*
Cc1ccc(C(=O)NNS(=O)(=O)c2ccccc2[N+](=O)[O-])cc1,7,4,14,10,-6,-3,.,.
OCCCc1nc2n(n1)C(c1cccs1)C=C(c1ccc(Br)cc1)N2 (stereo not drawn),.,.,-12,23,-88,-25,.,.
COc1ccc(Cc2nnc(NC(=O)c3cc(OC)cc(OC)c3)s2)cc1,22,1,82*,-9,-6,-7,76*,12*
O=[N+]([O-])c1cc(/C=N\Nc2nc(-c3ccccc3)cs2)ccc1O,7,.,119*,-18,-3,1,39,4
Brc1ccc(N=CC=CC=CNc2ccc(Br)cc2)cc1,.,2,.,.,.,.,.,.
Fc1ccccc1CSc1nc2ncc(Br)cc2[nH]1,-8,4,104*,-13,-12,-4,71*,100*
CCCc1nn(C)c(C(=O)Nc2ccccc2)c1Cl,15,3,82*,1,-8,-4,89*,13*
O=C1C(Cl)=C(Nc2ccc(O)cc2)C(=O)c2ccccc21,3,6,132*,16,1,-10,112*,.
SMILES,Arr AP2 block,UCH37 inh,AHR act,PolyA inh,APOBEC3G inh,A3A deaminase,AHR act confirm,PXR act counter
CC(=O)c1noc(C)c1C(=O)Nc1nccs1,-5,3,103*,-3,1,2,81*,.
COc1ccc(CC(C)=NNC(=O)c2ccc(C)cc2C)cc1,.,2,.,.,.,.,.,.
O=C(CSc1ccc2ccccc2n1)c1ccc2c(c1)OCO2,8,4,103*,-32,-9,-1,27,24*
CC(C)(CO)Nc1nc(Nc2ccccc2)nc(Nc2ccccc2)n1,21,1,5,-9,-2,-10,.,.
CCCCNC(=O)C(C#N)=c1sc(=Cc2ccccc2OC(F)F)c(=O)n1CCCOC,.,-4,.,.,.,.,.,.
O=C(CN1CCN(Cc2ccccc2Cl)CC1)NN=Cc1ccco1,.,3,.,.,.,.,.,.
O=C(Nc1ccc(Cl)cc1F)c1cccc2ccccc12,22,2,100*,-1,-2,0,119*,12*
Cc1ccc(/C=N/NC(=O)CSc2nc3ccccc3n2C)s1,24,.,108*,-1,-6,-5,92*,52*
Cc1c(/C(Cc2ccccc2)=N/O)c2ccccc2n1C,10,.,88*,-2,-1,-6,111*,178*
CCc1c(C)nc2cc(-c3ccccc3)[nH]n2c1=O,-16,-10,45,2,-8,-4,.,.
COc1ccc(C=NNC(=O)c2cc(C34CC5CC(CC(C5)C3)C4)[nH]n2)cc1O,.,5,.,.,.,.,.,.
O=C(Nc1ccc(F)cc1)c1oc2ccccc2c1NC(=O)C1CC1,-11,-2,127*,-5,-4,-3,0,33*
CC1CCc2nc(NC(=O)C3CC3)sc2C1 (stereo not drawn),29,1,135*,-18,-9,-9,105*,37*
Fc1ccc(/C=N/NC(=S)Nc2cccnc2)cc1F,0,.,99*,14,-8,-2,92*,14*
O=C(NCc1cccnc1)c1cnn2ccccc12,-4,-5,14,7,-8,-4,.,.
CC(C)c1ccc(NC(=O)c2ccc(Br)o2)cc1,-12,2,99*,-20,-5,0,107*,35*
Cc1cc(C(F)(F)F)n(-c2nc(C(=O)NN=Cc3ccc(F)cc3)cs2)n1,.,5,.,.,.,.,.,.
Cc1c(C(=O)O)cccc1-n1c(C)cc(C=NNC(=O)c2cc3ccccc3o2)c1C,.,3,.,.,.,.,.,.
CN1/C(=C/C(=O)c2cccs2)Sc2ccccc21,-8,-22,86*,13,1,-2,115*,23*
Cc1ccc(CN2CCN(N=Cc3cccs3)CC2)cc1,.,6,.,.,.,.,.,.
Cc1ccc(S(=O)(=O)N=C2CN(C)C(=O)N2C)cc1,.,0,.,.,.,.,.,.
Cc1cc(C(=O)N/N=C/c2ccc(C)s2)n[nH]1,-7,.,97*,2,-10,-2,89*,24*
Cc1ccc(S(=O)(=O)Nc2c(C)n(C)n(-c3ccccc3)c2=O)cc1C(=O)NCc1ccco1,7,3,.,.,.,.,.,.
CCOc1ccc(OCC)c(NC(=O)c2[nH]c(C)c(C(C)=O)c2C)c1,-1,-6,80*,-23,-1,1,95*,19*
